{
  "source": "ChEMBL document CHEMBL3108739",
  "about": "“Activation and inhibition of thermosensitive TRP channels by voacangine, an alkaloid present in Voacanga africana, an African tree” (J Nat Prod, 2014)",
  "key": {"[1]": {"target": "Transient receptor potential cation channel subfamily A member 1 (Homo sapiens, UniProt O75762)", "sequence (O75762 whole entry)": "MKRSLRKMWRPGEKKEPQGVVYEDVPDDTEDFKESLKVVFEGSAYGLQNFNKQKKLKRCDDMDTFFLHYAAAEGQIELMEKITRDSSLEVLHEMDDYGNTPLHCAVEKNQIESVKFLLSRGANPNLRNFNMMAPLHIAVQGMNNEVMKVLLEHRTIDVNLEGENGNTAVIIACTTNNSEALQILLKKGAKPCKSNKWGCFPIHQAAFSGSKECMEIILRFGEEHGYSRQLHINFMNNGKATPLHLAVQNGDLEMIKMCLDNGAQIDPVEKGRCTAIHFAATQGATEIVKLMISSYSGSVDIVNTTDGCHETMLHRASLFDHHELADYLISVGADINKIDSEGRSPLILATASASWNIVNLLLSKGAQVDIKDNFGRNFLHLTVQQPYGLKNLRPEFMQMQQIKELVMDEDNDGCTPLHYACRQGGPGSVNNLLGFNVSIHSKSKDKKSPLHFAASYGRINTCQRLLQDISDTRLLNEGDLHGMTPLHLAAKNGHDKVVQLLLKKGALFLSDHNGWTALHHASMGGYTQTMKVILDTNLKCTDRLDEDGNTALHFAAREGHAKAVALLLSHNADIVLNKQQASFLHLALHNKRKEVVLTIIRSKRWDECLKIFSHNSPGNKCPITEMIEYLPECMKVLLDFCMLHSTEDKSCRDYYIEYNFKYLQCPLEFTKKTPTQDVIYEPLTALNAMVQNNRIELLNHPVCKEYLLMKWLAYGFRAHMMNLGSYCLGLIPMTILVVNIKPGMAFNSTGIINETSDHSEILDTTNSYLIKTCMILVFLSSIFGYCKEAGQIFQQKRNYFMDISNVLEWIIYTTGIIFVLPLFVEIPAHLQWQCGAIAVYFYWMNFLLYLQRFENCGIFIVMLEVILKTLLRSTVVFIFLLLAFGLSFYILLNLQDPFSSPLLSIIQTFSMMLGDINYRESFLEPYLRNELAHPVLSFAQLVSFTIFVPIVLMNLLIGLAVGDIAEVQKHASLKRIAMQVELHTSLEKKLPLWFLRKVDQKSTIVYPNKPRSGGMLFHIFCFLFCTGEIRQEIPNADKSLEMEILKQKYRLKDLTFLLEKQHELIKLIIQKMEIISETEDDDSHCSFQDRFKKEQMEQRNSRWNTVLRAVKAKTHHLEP", "test": "Agonist activity at TRPA1 isolated from human W138 cells expressed in HEK293T cells assessed as intracellular Ca2+ influx by Fluo-4 AM staining-based fluorescence analysis", "type": "cell-based", "summary_of_the_method": "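Tetracycline-induced (1 μg/mL) stable hTRPA1 in HEK T-REx cells, Fluo-4 AM loaded (3 μM, 1 h, 37 °C) in HEPES buffer pH 7.4 with probenecid; Ca2+ read at 37 °C. Responses as % of 5 μM ionomycin or of 100 μM AITC; TREx cells without TRPA1 as control; n = 4−8.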"}, "[2]": {"target": "T1, Transient receptor potential cation channel subfamily V member 2 (Homo sapiens) (UniProt Q9Y5S1)", "T1 sequence (whole entry)": "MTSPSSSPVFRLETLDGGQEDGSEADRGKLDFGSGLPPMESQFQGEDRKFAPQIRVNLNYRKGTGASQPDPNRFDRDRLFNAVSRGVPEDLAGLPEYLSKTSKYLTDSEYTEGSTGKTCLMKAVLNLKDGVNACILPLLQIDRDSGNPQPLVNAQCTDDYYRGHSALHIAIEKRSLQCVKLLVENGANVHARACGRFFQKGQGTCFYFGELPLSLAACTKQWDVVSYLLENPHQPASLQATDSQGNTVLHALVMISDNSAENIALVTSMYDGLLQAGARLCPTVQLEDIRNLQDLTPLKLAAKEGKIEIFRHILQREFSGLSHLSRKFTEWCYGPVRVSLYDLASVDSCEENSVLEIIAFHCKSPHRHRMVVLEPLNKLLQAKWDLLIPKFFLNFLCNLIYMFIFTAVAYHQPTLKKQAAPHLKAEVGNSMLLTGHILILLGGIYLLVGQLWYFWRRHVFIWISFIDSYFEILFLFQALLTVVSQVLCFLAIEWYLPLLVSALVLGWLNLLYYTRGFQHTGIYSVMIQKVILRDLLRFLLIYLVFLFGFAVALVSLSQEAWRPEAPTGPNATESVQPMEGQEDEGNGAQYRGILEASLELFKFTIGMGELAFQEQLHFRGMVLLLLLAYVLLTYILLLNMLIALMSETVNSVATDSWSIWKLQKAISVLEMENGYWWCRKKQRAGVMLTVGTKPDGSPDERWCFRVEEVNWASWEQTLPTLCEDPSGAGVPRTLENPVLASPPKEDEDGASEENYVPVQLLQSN", "test": "Antagonist activity at human TRPV2 expressed in HEK293T cells assessed as LPC-induced intracellular Ca2+ influx at 100 uM by Fluo-4 AM staining-based fluorescence analysis", "type": "cell-based", "details": "HEK-293T", "summary_of_the_method": "(§1)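 hTRPV2 transiently transfected into HEK293T, seeded 6 h after transfection and used 18 h later. Fluo-4 loading in probenecid-free buffer, 37 °C. Agonist 30 and 40 μM LPC; ruthenium red 5 μM as reference blocker; 100 μM compound given alone or pretreated 3 min. Read-out ΔF/F0 (%).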"}, "[3]": {"target": "Transient receptor potential cation channel subfamily M member 8 (Mus musculus) (UniProt Q8R4D5)", "sequence (Q8R4D5 whole entry)": "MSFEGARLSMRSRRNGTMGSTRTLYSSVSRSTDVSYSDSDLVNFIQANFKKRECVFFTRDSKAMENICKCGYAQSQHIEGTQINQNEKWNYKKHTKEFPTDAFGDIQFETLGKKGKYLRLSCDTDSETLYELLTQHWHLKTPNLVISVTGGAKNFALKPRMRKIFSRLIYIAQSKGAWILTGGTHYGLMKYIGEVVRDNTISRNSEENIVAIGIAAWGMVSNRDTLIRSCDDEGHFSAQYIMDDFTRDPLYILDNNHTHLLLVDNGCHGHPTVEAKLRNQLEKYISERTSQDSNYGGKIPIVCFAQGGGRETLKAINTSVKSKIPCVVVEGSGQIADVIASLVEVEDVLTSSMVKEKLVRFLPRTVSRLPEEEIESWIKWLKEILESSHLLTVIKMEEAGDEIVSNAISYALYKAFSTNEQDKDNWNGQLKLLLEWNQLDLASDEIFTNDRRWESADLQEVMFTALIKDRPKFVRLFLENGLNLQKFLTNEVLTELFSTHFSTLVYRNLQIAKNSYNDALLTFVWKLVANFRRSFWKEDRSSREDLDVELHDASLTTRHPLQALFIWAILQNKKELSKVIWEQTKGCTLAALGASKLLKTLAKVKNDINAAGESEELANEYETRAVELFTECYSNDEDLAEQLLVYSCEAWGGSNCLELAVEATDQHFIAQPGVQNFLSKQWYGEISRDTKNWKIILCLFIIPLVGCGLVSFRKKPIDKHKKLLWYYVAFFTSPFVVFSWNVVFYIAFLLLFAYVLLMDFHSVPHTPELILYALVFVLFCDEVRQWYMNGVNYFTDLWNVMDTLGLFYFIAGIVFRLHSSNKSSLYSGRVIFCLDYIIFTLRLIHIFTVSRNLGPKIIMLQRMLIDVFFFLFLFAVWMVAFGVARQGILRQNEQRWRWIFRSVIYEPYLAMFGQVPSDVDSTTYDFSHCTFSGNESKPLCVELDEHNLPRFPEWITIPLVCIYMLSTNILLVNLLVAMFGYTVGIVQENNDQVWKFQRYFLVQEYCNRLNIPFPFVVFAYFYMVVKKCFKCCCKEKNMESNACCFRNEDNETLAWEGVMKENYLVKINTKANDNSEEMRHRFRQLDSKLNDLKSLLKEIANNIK", "details": "Dorsal root ganglion, HEK T-REx, 100 uM"}, "[4]": {"target": "Transient receptor potential cation channel subfamily M member 8 (Mus musculus) (UniProt Q8R4D5)", "details": "Dorsal root ganglion, HEK T-REx, 3 to 30 uM"}, "[5]": {"target": "T2, Transient receptor potential cation channel subfamily V member 3 (Homo sapiens) (UniProt Q8NET8)", "T2 sequence (whole entry)": "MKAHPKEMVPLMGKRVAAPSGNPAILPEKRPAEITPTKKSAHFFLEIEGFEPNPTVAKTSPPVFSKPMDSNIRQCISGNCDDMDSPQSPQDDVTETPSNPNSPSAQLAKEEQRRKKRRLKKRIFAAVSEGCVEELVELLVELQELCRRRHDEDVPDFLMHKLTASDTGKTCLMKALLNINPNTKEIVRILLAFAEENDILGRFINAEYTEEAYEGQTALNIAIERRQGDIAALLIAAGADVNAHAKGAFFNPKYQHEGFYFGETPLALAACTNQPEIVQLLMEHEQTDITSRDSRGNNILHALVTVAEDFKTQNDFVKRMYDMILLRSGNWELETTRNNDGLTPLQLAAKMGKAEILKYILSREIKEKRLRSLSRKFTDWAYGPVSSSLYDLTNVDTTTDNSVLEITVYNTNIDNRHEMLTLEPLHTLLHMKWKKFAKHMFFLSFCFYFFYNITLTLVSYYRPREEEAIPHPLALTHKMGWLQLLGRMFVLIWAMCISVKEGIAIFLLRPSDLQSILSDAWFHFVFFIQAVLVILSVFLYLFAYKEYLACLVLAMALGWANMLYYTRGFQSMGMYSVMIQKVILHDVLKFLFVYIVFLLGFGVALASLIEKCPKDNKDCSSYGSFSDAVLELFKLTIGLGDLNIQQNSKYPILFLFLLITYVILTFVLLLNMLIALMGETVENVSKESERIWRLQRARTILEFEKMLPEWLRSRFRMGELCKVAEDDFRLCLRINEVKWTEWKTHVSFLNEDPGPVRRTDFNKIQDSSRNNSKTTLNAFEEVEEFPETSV", "test": "Agonist activity at human TRPV3 expressed in HEK293T cells assessed as intracellular Ca2+ influx at 100 uM by Fluo-4 AM staining-based fluorescence analysis", "type": "cell-based", "details": "HEK-293T", "summary_of_the_method": "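hTRPV3 transiently expressed in HEK293T; loading and assay at 25 °C, Fluo-4 with probenecid buffer pH 7.4. Agonist 100 and 300 μM menthol, 5 μM ruthenium red as reference; 100 μM compound alone or pretreated 3 min. Data as % of 1000 μM menthol.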"}, "[6]": {"target": "Transient receptor potential cation channel subfamily V member 1 (Homo sapiens, UniProt Q8NER1)", "sequence (Q8NER1 whole entry)": "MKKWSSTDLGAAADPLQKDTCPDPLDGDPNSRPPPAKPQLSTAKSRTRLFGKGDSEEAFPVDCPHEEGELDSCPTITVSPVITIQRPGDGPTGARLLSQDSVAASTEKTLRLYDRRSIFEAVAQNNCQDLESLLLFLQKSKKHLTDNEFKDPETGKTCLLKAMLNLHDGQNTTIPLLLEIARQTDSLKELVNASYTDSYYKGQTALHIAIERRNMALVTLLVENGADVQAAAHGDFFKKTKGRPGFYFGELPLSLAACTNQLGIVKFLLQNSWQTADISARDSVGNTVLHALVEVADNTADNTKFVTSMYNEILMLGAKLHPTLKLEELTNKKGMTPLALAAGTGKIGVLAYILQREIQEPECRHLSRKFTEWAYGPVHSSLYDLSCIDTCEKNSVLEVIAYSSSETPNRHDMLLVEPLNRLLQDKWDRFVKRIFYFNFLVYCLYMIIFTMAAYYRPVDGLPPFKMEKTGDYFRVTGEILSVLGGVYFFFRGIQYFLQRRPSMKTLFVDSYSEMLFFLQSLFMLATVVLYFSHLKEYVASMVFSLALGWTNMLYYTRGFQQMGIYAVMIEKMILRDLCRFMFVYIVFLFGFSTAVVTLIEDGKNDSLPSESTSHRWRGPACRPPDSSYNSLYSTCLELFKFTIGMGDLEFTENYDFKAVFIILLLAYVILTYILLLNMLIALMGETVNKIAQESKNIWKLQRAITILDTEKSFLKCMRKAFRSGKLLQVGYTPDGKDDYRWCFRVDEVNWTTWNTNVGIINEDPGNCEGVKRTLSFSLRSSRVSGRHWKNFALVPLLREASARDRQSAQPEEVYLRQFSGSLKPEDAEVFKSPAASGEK", "test": "Competitive antagonist activity at human brain TRPV1 expressed in HEK293T cells assessed as inhibition of CAP-induced intracellular Ca2+ influx preincubated for 3 mins followed by CAP challenge", "type": "cell-based", "details": "HEK-293T", "summary_of_the_method": "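hTRPV1-HEK293T, Fluo-4 Ca2+ at 37 °C; antagonist (0.3−100 μM) preincubated 3 min then 0.01 μM capsaicin; DMSO final 0.1−1%. IC50 from dose−inhibition curves; data as % of 10 μM capsaicin.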"}, "[7]": {"target": "Transient receptor potential cation channel subfamily M member 8 (Mus musculus) (UniProt Q8R4D5)", "details": "Dorsal root ganglion, HEK T-REx, 100 uM", "remark": "listed apart in the source"}, "[8]": {"target": "Transient receptor potential cation channel subfamily M member 8 (Mus musculus) (UniProt Q8R4D5)", "details": "Dorsal root ganglion, HEK T-REx, 100 uM", "remark": "listed apart in the source"}, "[9]": {"target": "Transient receptor potential cation channel subfamily M member 8 (Mus musculus, UniProt Q8R4D5)", "sequence (Q8R4D5 whole entry)": "as the sequence (Q8R4D5 whole entry) above", "test": "Competitive antagonist at TRPM8 isolated from mouse dorsal root ganglion cells expressed in HEK T-REx cells assessed as inhibition of menthol-induced intracellular Ca2+ influx by Schlid plot analysis"}, "[10]": {"target": "T1, Transient receptor potential cation channel subfamily V member 2 (Homo sapiens)", "test": "Agonist activity at human TRPV2 expressed in HEK293T cells assessed as intracellular Ca2+ influx at 100 uM by Fluo-4 AM staining-based fluorescence analysis", "type": "cell-based", "details": "HEK-293T", "summary_of_the_method": "as §1"}, "[11]": {"target": "Transient receptor potential cation channel subfamily M member 8 (Mus musculus) (UniProt Q8R4D5)", "details": "Dorsal root ganglion, HEK T-REx, 3 to 30 uM", "remark": "listed apart in the source"}},
  "note": "Active and inactive are the calls of the source. The calls are words filed in the database; no cut-off is given here.",
  "data": [
    {"smiles": "CC[C@H]1C[C@@H]2CN3CCc4c([nH]c5ccc(OC)cc45)[C@](C(=O)OC)(C2)[C@H]13", "note": "[VOACANGINE]", "values": [
      {"measurement": "EC50", "setting": "[1]", "result": 8, "unit": "µM"},
      {"measurement": "Activity", "setting": "[1]; HEK-293T", "result": "Dose-dependent effect"},
      {"measurement": "Activity", "setting": "[2]", "result": "inactive"},
      {"measurement": "inhibition", "setting": "[3]", "result": "inactive"},
      {"measurement": "inhibition", "setting": "[4]", "result": "Active"},
      {"measurement": "Activity", "setting": "[5]", "result": "inactive"},
      {"measurement": "inhibition", "setting": "[6]", "result": "Active"},
      {"measurement": "inhibition", "setting": "[7]", "result": "Active"},
      {"measurement": "inhibition", "setting": "[8]", "result": "Active"},
      {"measurement": "Kb", "setting": "[9]", "result": 7.94, "unit": "µM"},
      {"measurement": "Activity", "setting": "[10]", "result": "inactive"},
      {"measurement": "inhibition", "setting": "[11]", "result": "Active"}
    ]}
  ]
}
